In assay [1] the target is T1, Ornithine decarboxylase (Mus musculus) (UniProt P00860).
T1 sequence (whole entry): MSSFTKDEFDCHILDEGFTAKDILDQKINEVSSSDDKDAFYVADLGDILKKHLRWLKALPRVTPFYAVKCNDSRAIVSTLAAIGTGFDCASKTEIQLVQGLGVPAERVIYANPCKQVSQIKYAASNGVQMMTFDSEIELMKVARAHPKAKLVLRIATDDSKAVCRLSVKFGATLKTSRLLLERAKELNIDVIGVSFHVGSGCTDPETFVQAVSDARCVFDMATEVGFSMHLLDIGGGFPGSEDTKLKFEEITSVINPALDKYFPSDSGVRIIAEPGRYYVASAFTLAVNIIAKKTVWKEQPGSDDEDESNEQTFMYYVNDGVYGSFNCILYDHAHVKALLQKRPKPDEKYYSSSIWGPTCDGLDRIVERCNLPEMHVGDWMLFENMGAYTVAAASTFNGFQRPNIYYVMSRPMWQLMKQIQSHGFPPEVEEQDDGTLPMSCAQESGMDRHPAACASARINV
Put plainly: Compound was evaluated for the ability to inhibit the phorbol ester induced increase of mouse epidermal ornithine decarboxylase (ODC) activity by 50% when administered topically using ODC assay. Type of assay: functional. In short, it runs like this:
(§1)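 Retinoids applied topically to mouse skin at 0.1, 1.0, 5.0, 10 and 50 nmol, 1 h before 10 nmol TPA. Epidermal ODC activity measured 4.5 h after TPA as nmol CO2/30 min per mg protein. ID50 (dose giving 50% inhibition of TPA-induced ODC) read from dose-response curves; three experiments, results normalized.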

In assay [2] the target is Ornithine decarboxylase (Mus musculus) (UniProt P00860). Put plainly: Compound was evaluated for the ability to inhibit the phorbol ester induced increase of mouse epidermal ornithine decarboxylase (ODC) activity by 50% when administered topically using ODC assay.
Another assay has as its system HL-60. Briefly: Compound was evaluated for the retinoid-induced differentiation of the human myeloid leukemia cell line HL-60 using trans-retinoic acid as the standard. It counts as functional. To be noted: read-out: ED50 (the source's name).
The target of assay [3] is T1, Ornithine decarboxylase (Mus musculus). Briefly: Compound was evaluated for the percentage inhibition of test retinoid as compared to the control by ODCassay. It counts as functional. To be noted: concentration not given here. In short, it runs like this: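 Single topical retinoid dose of 34 nmol given 1 h before 10 nmol TPA on mouse skin. Epidermal ODC assayed 4.5 h after TPA as nmol CO2/30 min per mg protein. Three groups of two mice each. % inhibition = [(ODC with TPA) − (ODC with TPA + retinoid)]/(ODC with TPA) × 100.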

Assay [4] shares this target. Put plainly: Compound was evaluated for the ability to inhibit the phorbol ester induced increase of mouse epidermal ornithine decarboxylase. It counts as functional. In short, it runs like this: as §1

`CC1(C)CC(C)(C)c2cc(/C(=C/c3ccc(C(=O)O)cc3)C(F)(F)F)ccc2S1`: the ID50 in assay [1] is above 50 nM.

The molecule `COC(=O)c1ccc(/C=C(\C)c2ccc3c(c2)C(C)(C)CC(C)(C)S3)cc1` returned an ID50 in assay [2] of 0.3 nM.

In the case of `CC1=C(/C=C/C(C)=C/C=C/C(C)=C\C(=O)O)C(C)(C)CCC1` [ISOTRETINOIN], the EC50 in the assay on HL-60 stood at 100 nM.

Turning to `COC(=O)c1ccc(/C=C(/c2ccc3c(c2)C(C)(C)CCO3)C(F)(F)F)cc1`, the ID50 in assay [1] was above 50 nM.

Molecule `CC1=C(/C=C/C(C)=C/C=C/C(C)=C/C(=O)O)C(C)(C)CCC1` [TRETINOIN] registered an ID50 in assay [1] of 0.12 nM. For the same molecule, in the assay on HL-60, the EC50 turned out to be 50 nM.

`C/C(=C\c1ccc(C(=O)O)cc1)c1ccc2c(c1)C(C)(C)CS2.CCCCCCCCCCCCCC(=O)OCC1(C)[C@H]2[C@@H]3C=C(CO)C[C@]4(O)C(=O)C(C)=C[C@H]4[C@@]3(O)[C@H](C)[C@@H](O)[C@]21OC(C)=O` (some centres undefined) gave an inhibition in assay [3] of 91%. The molecule also came in with an ID50 in assay [4] of 22 nM.

`CC(/C=C/C=C(\C)c1ccc2c(c1)C(C)(C)CC(C)(C)S2)=C\C(=O)O`: the ID50 in assay [1] is 3.7 nM. For the same molecule, the EC50 in the assay on HL-60 was above 1000 nM.

In assay [1], `C/C(=C\C=C\[C@H]1C[C@@H]1C(=O)O)c1ccc2c(c1)C(C)(C)CCS2` registered an ID50 of 35 nM. Also, the EC50 with HL-60 is above 1000 nM.

For the molecule `CC1(C)CCSc2ccc(/C(=C/c3ccc(C(=O)O)cc3)C(F)(F)F)cc21`, the ID50 in assay [1] worked out at 35 nM. Moreover, in the assay with HL-60, the EC50 was above 1000 nM.

As to `CC1(C)CCOc2ccc(/C(=C/c3ccc(C(=O)O)cc3)C(F)(F)F)cc21`, the ID50 in assay [1] is above 50 nM. For the same molecule, in the assay on HL-60, the EC50 was above 1000 nM.

Regarding `CCCCCCCCCCCCCC(=O)OCC1(C)[C@H]2[C@@H]3C=C(CO)C[C@]4(O)C(=O)C(C)=C[C@H]4[C@@]3(O)[C@H](C)[C@@H](O)[C@]21OC(C)=O.COC(=O)c1ccc(/C=C(\C)c2ccc3c(c2)C(C)(C)CS3)cc1` (some centres undefined), in assay [3], the inhibition came to 94%. Also, in assay [4], the ID50 worked out at 1.2 nM.

Take `C/C(=C\c1ccc(C(=O)O)cc1)c1ccc2c(c1)C(C)(C)CC(C)(C)S2`: the ID50 in assay [1] was 0.31 nM. Moreover, the EC50 in the assay with HL-60 was above 1000 nM.

Molecule `COC(=O)c1ccc(/C=C(/c2ccc3c(c2)C(C)(C)CCS3)C(F)(F)F)cc1` gave an ID50 in assay [1] above 50 nM.

As to `COC(=O)c1ccc(/C=C(/c2ccc3c(c2)C(C)(C)CC(C)(C)S3)C(F)(F)F)cc1`, the ID50 in assay [1] is above 50 nM.

The molecule `CC(/C=C/C=C(\C)c1ccc2c(c1)C(C)(C)CCS2)=C\C(=O)O` came in with an ID50 in assay [1] of 3.3 nM. In the assay on HL-60, the EC50 turned out to be 500 nM.
